Test results: ChEMBL document CHEMBL1255429, “Efflux pumps are involved in the defense of Gram-negative bacteria against the natural products isobavachalcone and diospyrone” (2010)
Values after ≈ are worked out from the molar mass of the structure shown.

Assays:
Format in all cases: functional
Klebsiella pneumoniae [1] = assay: Antimicrobial activity against Klebsiella pneumoniae KP55 after 18 hrs by rapid INT colorimetric assay in presence of efflux pump inhibitor phenylalanine arginine; settings: KP55, 18 h
Escherichia coli [2] = assay: Antimicrobial activity against tetracycline-resistant Escherichia coli AG100A after 18 hrs by rapid INT colorimetric assay in presence of efflux pump inhibitor phenylalanine arginine
Method in brief: (§1)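 Broth microdilution MIC in Mueller-Hinton broth with PAßN at a final 20 μg/ml throughout. Twofold dilutions of sample from DMSO-MHB stock; inoculum 1.5 × 10^6 CFU/ml; 18 h at 37°C, final DMSO <2.5%. Growth read by INT (0.2 mg/ml, 30 min, 37°C). MIC taken as lowest concentration with no pink colour.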

Klebsiella aerogenes [3] = assay: Antimicrobial activity against Enterobacter aerogenes EA-CM64 after 18 hrs by rapid INT colorimetric assay; settings: EA-CM64, 18 h
Method in brief: (§2)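 Strains precultured overnight on Mueller-Hinton agar. Samples dissolved in DMSO-MHB, serially diluted twofold in MHB, inoculum 1.5 × 10^6 CFU/ml in MHB added; 37°C, 18 h; final DMSO <2.5%. 0.2 mg/ml INT then added, 30 min at 37°C. MIC = lowest concentration preventing yellow-to-pink reduction, i.e. complete growth inhibition.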

Escherichia coli [4] = assay: Antimicrobial activity against tetracycline-resistant Escherichia coli AG102 after 18 hrs by rapid INT colorimetric assay; settings: AG102, 18 h; method in brief: as §2
Escherichia coli [5] = assay: Antimicrobial activity against tetracycline-resistant Escherichia coli AG100A after 18 hrs by rapid INT colorimetric assay; method in brief: as §2
Klebsiella aerogenes [6] = assay: Antimicrobial activity against Enterobacter aerogenes ATCC 13048 after 18 hrs by rapid INT colorimetric assay; settings: ATCC 13048, 18 h
Method in brief: (§3)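 Strains precultured overnight on Mueller-Hinton agar. Sample dissolved in DMSO-MHB, twofold serial dilutions in MHB, inoculum 1.5 × 10^6 CFU/ml; final DMSO below 2.5%. Incubated 37°C 18 h, then 0.2 mg/ml INT added, 30 min at 37°C. MIC = lowest concentration preventing yellow-to-pink change (complete growth inhibition). DMSO-only wells as negative control.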

Pseudomonas aeruginosa [7] = assay: Antimicrobial activity against Pseudomonas aeruginosa PAO1 after 18 hrs by rapid INT colorimetric assay; settings: PAO1, 18 h; method in brief: as §2
Escherichia coli [8] = assay: Antimicrobial activity against Escherichia coli AG100 after 18 hrs by rapid INT colorimetric assay in presence of efflux pump inhibitor phenylalanine arginine; settings: AG100, 18 h
Escherichia coli [9] = assay: Antimicrobial activity against Escherichia coli AG100A after 18 hrs by rapid INT colorimetric assay in presence of efflux pump inhibitor phenylalanine arginine
Enterobacter cloacae [10] = assay: Antimicrobial activity against Enterobacter cloacae Ec1194 after 18 hrs by rapid INT colorimetric assay in presence of efflux pump inhibitor phenylalanine arginine; settings: Ec1194, 18 h; method in brief: as §1
Klebsiella aerogenes [11] = assay: Antimicrobial activity against Enterobacter aerogenes EA-CM64 after 18 hrs by rapid INT colorimetric assay in presence of efflux pump inhibitor phenylalanine arginine; settings: EA-CM64, 18 h
Escherichia coli [12] = assay: Antimicrobial activity against Escherichia coli AG100A after 18 hrs by rapid INT colorimetric assay; method in brief: as §2
Klebsiella aerogenes [13] = assay: Antimicrobial activity against Enterobacter aerogenes EA5 after 18 hrs by rapid INT colorimetric assay in presence of efflux pump inhibitor phenylalanine arginine; settings: EA5, 18 h
Escherichia coli [14] = assay: Antimicrobial activity against Escherichia coli ATCC 8739 after 18 hrs by rapid INT colorimetric assay in presence of efflux pump inhibitor phenylalanine arginine; settings: ATCC 8739, 18 h; method in brief: as §1
Enterobacter cloacae [15] = assay: Antimicrobial activity against Enterobacter cloacae Ec07769 after 18 hrs by rapid INT colorimetric assay in presence of efflux pump inhibitor phenylalanine arginine; settings: Ec07769, 18 h
Klebsiella aerogenes [16] = assay: Antimicrobial activity against Enterobacter aerogenes EA27 after 18 hrs by rapid INT colorimetric assay in presence of efflux pump inhibitor phenylalanine arginine; settings: EA27, 18 h
Pseudomonas aeruginosa [17] = assay: Antimicrobial activity against Pseudomonas aeruginosa PAO1 after 18 hrs by rapid INT colorimetric assay in presence of efflux pump inhibitor phenylalanine arginine; settings: PAO1, 18 h
Enterobacter cloacae [18] = assay: Antimicrobial activity against Enterobacter cloacae Ec07769 after 18 hrs by rapid INT colorimetric assay; settings: Ec07769, 18 h; method in brief: as §3
Klebsiella aerogenes [19] = assay: Antimicrobial activity against Enterobacter aerogenes EA294 after 18 hrs by rapid INT colorimetric assay; settings: EA294, 18 h; method in brief: as §2
Klebsiella aerogenes [20] = assay: Antimicrobial activity against Enterobacter aerogenes EA3 after 18 hrs by rapid INT colorimetric assay in presence of efflux pump inhibitor phenylalanine arginine; settings: EA3, 18 h
Klebsiella aerogenes [21] = assay: Antimicrobial activity against Enterobacter aerogenes EA3 after 18 hrs by rapid INT colorimetric assay; settings: EA3, 18 h; method in brief: as §3
Klebsiella aerogenes [22] = assay: Antimicrobial activity against Enterobacter aerogenes ATCC 13048 after 18 hrs by rapid INT colorimetric assay in presence of efflux pump inhibitor phenylalanine arginine; settings: ATCC 13048, 18 h
Klebsiella pneumoniae [23] = assay: Antimicrobial activity against Klebsiella pneumoniae KP55 after 18 hrs by rapid INT colorimetric assay; settings: KP55, 18 h; method in brief: as §3
Klebsiella aerogenes [24] = assay: Antimicrobial activity against Enterobacter aerogenes EA5 after 18 hrs by rapid INT colorimetric assay; settings: EA5, 18 h; method in brief: as §3
Klebsiella pneumoniae [25] = assay: Antimicrobial activity against Klebsiella pneumoniae ATCC 11296 after 18 hrs by rapid INT colorimetric assay; settings: ATCC 11296, 18 h; method in brief: as §2
Klebsiella aerogenes [26] = assay: Antimicrobial activity against Enterobacter aerogenes EA294 after 18 hrs by rapid INT colorimetric assay in presence of efflux pump inhibitor phenylalanine arginine; settings: EA294, 18 h
Pseudomonas aeruginosa [27] = assay: Antimicrobial activity against Pseudomonas aeruginosa PA124 after 18 hrs by rapid INT colorimetric assay; settings: PA124, 18 h; method in brief: as §2
Klebsiella aerogenes [28] = assay: Antimicrobial activity against Enterobacter aerogenes EA27 after 18 hrs by rapid INT colorimetric assay; settings: EA27, 18 h; method in brief: as §3
Pseudomonas aeruginosa [29] = assay: Antimicrobial activity against Pseudomonas aeruginosa PA124 after 18 hrs by rapid INT colorimetric assay in presence of efflux pump inhibitor phenylalanine arginine; settings: PA124, 18 h
Escherichia coli [30] = assay: Antimicrobial activity against Escherichia coli AG100 after 18 hrs by rapid INT colorimetric assay; settings: AG100, 18 h; method in brief: as §2
Escherichia coli [31] = assay: Antimicrobial activity against tetracycline-resistant Escherichia coli AG102 after 18 hrs by rapid INT colorimetric assay in presence of efflux pump inhibitor phenylalanine arginine; settings: AG102, 18 h; method in brief: as §1
Klebsiella aerogenes [32] = assay: Antimicrobial activity against Enterobacter aerogenes EA298 after 18 hrs by rapid INT colorimetric assay; settings: EA298, 18 h; method in brief: as §2
Escherichia coli [33] = assay: Antimicrobial activity against Escherichia coli ATCC 10536 after 18 hrs by rapid INT colorimetric assay; settings: ATCC 10536, 18 h; method in brief: as §3
Klebsiella aerogenes [34] = assay: Antimicrobial activity against Enterobacter aerogenes EA289 after 18 hrs by rapid INT colorimetric assay; settings: EA289, 18 h; method in brief: as §3
Klebsiella pneumoniae [35] = assay: Antimicrobial activity against Klebsiella pneumoniae ATCC 11296 after 18 hrs by rapid INT colorimetric assay in presence of efflux pump inhibitor phenylalanine arginine; settings: ATCC 11296, 18 h
Klebsiella aerogenes [36] = assay: Antimicrobial activity against Enterobacter aerogenes EA298 after 18 hrs by rapid INT colorimetric assay in presence of efflux pump inhibitor phenylalanine arginine; settings: EA298, 18 h
Enterobacter cloacae [37] = assay: Antimicrobial activity against Enterobacter cloacae Ec1194 after 18 hrs by rapid INT colorimetric assay; settings: Ec1194, 18 h; method in brief: as §3
Klebsiella pneumoniae [38] = assay: Antimicrobial activity against Klebsiella pneumoniae KP63 after 18 hrs by rapid INT colorimetric assay in presence of efflux pump inhibitor phenylalanine arginine; settings: KP63, 18 h
Escherichia coli [39] = assay: Antimicrobial activity against Escherichia coli ATCC 10536 after 18 hrs by rapid INT colorimetric assay in presence of efflux pump inhibitor phenylalanine arginine beta-naphthylamide; settings: ATCC 10536, 18 h; method in brief: as §1
Klebsiella pneumoniae [40] = assay: Antimicrobial activity against Klebsiella pneumoniae KP63 after 18 hrs by rapid INT colorimetric assay; settings: KP63, 18 h; method in brief: as §3
Klebsiella aerogenes [41] = assay: Antimicrobial activity against Enterobacter aerogenes EA289 after 18 hrs by rapid INT colorimetric assay in presence of efflux pump inhibitor phenylalanine arginine; settings: EA289, 18 h
Escherichia coli [42] = assay: Antimicrobial activity against Escherichia coli ATCC 8739 after 18 hrs by rapid INT colorimetric assay; settings: ATCC 8739, 18 h; method in brief: as §2

CCn1cc(C(=O)O)c(=O)c2cc(F)c(N3CCNCC3)cc21 [NORFLOXACIN] was tested, and the MIC (Klebsiella pneumoniae [1]) was 8 µg/mL, the MIC (Escherichia coli [2]) was 0.25 µg/mL and the MIC (Klebsiella aerogenes [3]) was 4 µg/mL (≈ 12.5 µM). It also gave an MIC (Escherichia coli [4]) of 1 µg/mL (≈ 3.13 µM), an MIC (Escherichia coli [5]) of 1 µg/mL (≈ 3.13 µM) and an MIC (Klebsiella aerogenes [6]) of 0.25 µg/mL (≈ 0.783 µM). For the same compound, the MIC (Pseudomonas aeruginosa [7]) was 2 µg/mL (≈ 6.26 µM), the MIC (Escherichia coli [8]) was 0.12 µg/mL and the MIC (Escherichia coli [9]) was 0.007 µg/mL. The MIC (Enterobacter cloacae [10]) was 32 µg/mL, the MIC (Klebsiella aerogenes [11]) was 2 µg/mL and the MIC (Escherichia coli [12]) was 0.03 µg/mL (≈ 0.0939 µM). For the same compound, the MIC (Klebsiella aerogenes [13]) was 128 µg/mL, the MIC (Escherichia coli [14]) was 0.12 µg/mL and the MIC (Enterobacter cloacae [15]) was > 256 µg/mL. The MIC (Klebsiella aerogenes [16]) was 128 µg/mL, the MIC (Pseudomonas aeruginosa [17]) was 1 µg/mL and the MIC (Enterobacter cloacae [18]) was > 256 µg/mL. The MIC (Klebsiella aerogenes [19]) was 64 µg/mL (≈ 200 µM), the MIC (Klebsiella aerogenes [20]) was 64 µg/mL and the MIC (Klebsiella aerogenes [21]) was 128 µg/mL (≈ 401 µM). The MIC (Klebsiella aerogenes [22]) was 0.25 µg/mL, the MIC (Klebsiella pneumoniae [23]) was 16 µg/mL (≈ 50.1 µM) and the MIC (Klebsiella aerogenes [24]) was 256 µg/mL (≈ 802 µM). The MIC (Klebsiella pneumoniae [25]) was 1 µg/mL (≈ 3.13 µM), the MIC (Klebsiella aerogenes [26]) was 32 µg/mL and the MIC (Pseudomonas aeruginosa [27]) was 64 µg/mL (≈ 200 µM). It also gave an MIC (Klebsiella aerogenes [28]) of 256 µg/mL (≈ 802 µM), an MIC (Pseudomonas aeruginosa [29]) of 32 µg/mL and an MIC (Escherichia coli [30]) of 0.12 µg/mL (≈ 0.376 µM). The MIC (Escherichia coli [31]) was 0.25 µg/mL, the MIC (Klebsiella aerogenes [32]) was 8 µg/mL (≈ 25.1 µM) and the MIC (Escherichia coli [33]) was 0.06 µg/mL (≈ 0.188 µM). The MIC (Klebsiella aerogenes [34]) was 128 µg/mL (≈ 401 µM), the MIC (Klebsiella pneumoniae [35]) was 0.5 µg/mL and the MIC (Klebsiella aerogenes [36]) was 8 µg/mL. The MIC (Enterobacter cloacae [37]) was 32 µg/mL (≈ 100 µM), the MIC (Klebsiella pneumoniae [38]) was 4 µg/mL and the MIC (Escherichia coli [39]) was 0.03 µg/mL. It also gave an MIC (Klebsiella pneumoniae [40]) of 16 µg/mL (≈ 50.1 µM), an MIC (Klebsiella aerogenes [41]) of 128 µg/mL and an MIC (Escherichia coli [42]) of 0.12 µg/mL (≈ 0.376 µM).
